{"source": "ChEMBL document CHEMBL4184291", "about": "“Discovery of N-arylpyrroles as agonists of GPR120 for the treatment of type II diabetes” (Bioorg Med Chem Lett, 2018)", "key": {"Cytochrome P450 3A4": {"target": "Cytochrome P450 3A4 (Homo sapiens, UniProt P08684)", "sequence (P08684 whole entry)": "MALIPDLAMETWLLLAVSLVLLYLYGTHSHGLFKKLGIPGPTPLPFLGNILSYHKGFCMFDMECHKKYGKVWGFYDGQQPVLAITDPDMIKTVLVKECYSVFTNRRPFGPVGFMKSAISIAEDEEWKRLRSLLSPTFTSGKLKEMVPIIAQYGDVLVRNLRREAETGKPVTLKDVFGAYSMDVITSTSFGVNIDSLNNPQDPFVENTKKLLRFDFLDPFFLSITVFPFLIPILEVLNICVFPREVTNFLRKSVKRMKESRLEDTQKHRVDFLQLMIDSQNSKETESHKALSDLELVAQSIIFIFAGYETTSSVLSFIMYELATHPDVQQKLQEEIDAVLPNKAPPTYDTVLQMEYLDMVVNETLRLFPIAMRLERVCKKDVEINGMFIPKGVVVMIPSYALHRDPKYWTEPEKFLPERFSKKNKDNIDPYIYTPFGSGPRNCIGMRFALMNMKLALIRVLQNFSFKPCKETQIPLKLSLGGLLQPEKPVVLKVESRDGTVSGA", "assay": "Inhibition of CYP3A4 (unknown origin)", "assay_type": "ADME"}, "Mus musculus [1]": {"tested_on": "Mus musculus", "assay": "Antiobesity activity in diet-induced obesity C57Bl6/J mouse model assessed as basal insulin level in plasma at 10 mg/kg qd for 15 days measured on day 15 post 6 hrs fasting (reference value: 16959 +/- 4943 pg/ml)", "assay_type": "functional"}, "[2]": {"assay": "Half life in mouse at 14.6 mg/kg, po by LC-MS/MS analysis", "assay_type": "ADME, organism-based", "conditions": "in vivo"}, "Mus musculus [3]": {"tested_on": "Mus musculus", "assay": "Antiobesity activity in diet-induced obesity C57Bl6/J mouse model assessed as change in plasma glucose level at 10 mg/kg qd for 15 days measured on day 15 post 6 hrs fasting", "assay_type": "functional"}, "[4]": {"assay": "Protein binding in human plasma", "assay_type": "ADME, cell-free", "conditions": "read-out: PPB (converted)"}, "[5]": {"assay": "Half life in mouse at 1.15 mg/kg, iv by LC-MS/MS analysis", "assay_type": "ADME, organism-based", "conditions": "in vivo"}, "Cavia porcellus [6]": {"tested_on": "Cavia porcellus", "assay": "Cardiotoxicity in guinea pig assessed as effect on QRS interval at 22.4 mg/kg", "assay_type": "toxicity, organism-based", "conditions": "in vivo"}, "Mus musculus [7]": {"tested_on": "Mus musculus", "assay": "Antiobesity activity in diet-induced obesity C57Bl6/J mouse model assessed as final glucose level in plasma at 30 mg/kg qd for 15 days measured on day 15 post 6 hrs fasting (reference value: 184 +/- 30 mg/dL)", "assay_type": "functional"}, "Cavia porcellus [8]": {"tested_on": "Cavia porcellus", "assay": "Cardiotoxicity in guinea pig assessed as effect on body temperature at 22.4 mg/kg", "assay_type": "toxicity, organism-based", "conditions": "in vivo"}, "Mus musculus [9]": {"tested_on": "Mus musculus", "assay": "Antiobesity activity in diet-induced obesity C57Bl6/J mouse model assessed as final glucose level in plasma at 10 mg/kg bid for 15 days measured on day 15 post 6 hrs fasting (reference value: 184 +/- 30 mg/dL)", "assay_type": "functional"}, "Cytochrome P450 2D6": {"target": "Cytochrome P450 2D6 (Homo sapiens, UniProt P10635)", "sequence (P10635 whole entry)": "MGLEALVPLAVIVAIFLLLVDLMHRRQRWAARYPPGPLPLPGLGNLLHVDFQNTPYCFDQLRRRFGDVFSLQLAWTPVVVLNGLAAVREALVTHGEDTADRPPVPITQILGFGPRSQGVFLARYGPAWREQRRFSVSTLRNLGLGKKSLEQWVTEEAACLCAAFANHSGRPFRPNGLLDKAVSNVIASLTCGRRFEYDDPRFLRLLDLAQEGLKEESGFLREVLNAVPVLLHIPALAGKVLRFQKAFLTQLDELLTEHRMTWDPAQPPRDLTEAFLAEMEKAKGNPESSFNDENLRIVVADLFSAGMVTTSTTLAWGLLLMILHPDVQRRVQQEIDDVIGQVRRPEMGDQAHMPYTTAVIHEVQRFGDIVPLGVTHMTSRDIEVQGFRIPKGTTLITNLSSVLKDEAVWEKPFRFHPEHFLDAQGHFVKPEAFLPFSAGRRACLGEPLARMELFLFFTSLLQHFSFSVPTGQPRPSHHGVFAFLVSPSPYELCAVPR", "assay": "Inhibition of CYP2D6 (unknown origin)", "assay_type": "ADME"}, "[10]": {"target": "5-hydroxytryptamine receptor 5A (Homo sapiens) (UniProt P47898)", "sequence (P47898 whole entry)": "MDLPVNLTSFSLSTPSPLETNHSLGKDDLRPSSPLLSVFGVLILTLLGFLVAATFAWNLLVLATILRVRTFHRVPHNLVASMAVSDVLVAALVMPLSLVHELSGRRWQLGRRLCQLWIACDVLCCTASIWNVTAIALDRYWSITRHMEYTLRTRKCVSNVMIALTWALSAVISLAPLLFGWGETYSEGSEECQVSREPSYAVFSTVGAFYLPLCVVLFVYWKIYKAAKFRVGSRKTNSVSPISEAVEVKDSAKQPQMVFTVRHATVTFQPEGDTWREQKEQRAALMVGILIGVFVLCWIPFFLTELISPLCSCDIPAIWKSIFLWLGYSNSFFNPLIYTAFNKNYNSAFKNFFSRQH", "assay": "Displacement of […] from recombinant human 5-HT5A at 10 uM after 60 mins by scintillation counting method relative to control"}, "[11]": {"assay": "Volume of distribution at steady state in rat at 2 mg/kg, iv by LC-MS/MS analysis", "assay_type": "ADME, organism-based", "conditions": "in vivo, read-out: Vdss"}, "Mus musculus [12]": {"tested_on": "Mus musculus", "assay": "Antidiabetic activity in diet-induced obese C57Bl/6 mouse model assessed as plasma concentration required to show reduction in glucose level at 3 mg/kg administered 30 mins prior to glucose challenge measured up to 90 mins post dose by OGTT", "assay_type": "functional"}, "[13]": {"assay": "Cmax in guinea pig at 22.4 mg/kg", "assay_type": "ADME, organism-based, Cavia porcellus", "design": "dose 22.4 mg/kg", "conditions": "in vivo"}, "[14]": {"assay": "Clearance in mouse at 1.15 mg/kg, iv by LC-MS/MS analysis", "assay_type": "ADME, organism-based", "conditions": "in vivo"}, "Mus musculus [15]": {"tested_on": "Mus musculus", "assay": "Antiobesity activity in diet-induced obesity C57Bl6/J mouse model assessed as basal glucose level in plasma at 30 mg/kg qd for 15 days measured on day 15 post 6 hrs fasting (reference value: 187 +/- 24 mg/dL)", "assay_type": "functional"}, "[16]": {"assay": "Protein binding in rat plasma", "assay_type": "ADME, cell-free", "conditions": "read-out: PPB (converted)"}, "Cavia porcellus [17]": {"tested_on": "Cavia porcellus", "assay": "Cardiotoxicity in guinea pig assessed as effect on ECG morphology at 22.4 mg/kg", "assay_type": "toxicity, organism-based", "conditions": "in vivo"}, "[18]": {"assay": "Volume of distribution at steady state in dog at 1 mg/kg, iv by LC-MS/MS analysis", "assay_type": "ADME, organism-based, Canis lupus familiaris", "conditions": "in vivo, read-out: Vdss"}, "[19]": {"assay": "Clearance in dog at 1 mg/kg, iv by LC-MS/MS analysis", "assay_type": "ADME, organism-based, Canis lupus familiaris", "conditions": "in vivo"}, "Cavia porcellus [20]": {"tested_on": "Cavia porcellus", "assay": "Cardiotoxicity in guinea pig assessed as effect on PQ interval at 22.4 mg/kg", "assay_type": "toxicity, organism-based", "conditions": "in vivo"}, "Mus musculus [21]": {"tested_on": "Mus musculus", "assay": "Antiobesity activity in diet-induced obesity C57Bl6/J mouse model assessed as basal glucose level in plasma at 10 mg/kg qd for 15 days measured on day 15 post 6 hrs fasting (reference value: 187 +/- 24 mg/dL)", "assay_type": "functional"}, "Mus musculus [22]": {"tested_on": "Mus musculus", "assay": "Antidiabetic activity in diet-induced obese C57Bl/6 mouse model assessed as change in plasma glucose AUC at 1 mg/kg, po administered 30 mins prior to glucose challenge measured up to 90 mins post dose by OGTT", "assay_type": "functional", "how_it_was_run": "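Diet-induced obese mice dosed orally at 0.1–3.0 mg/kg 30 min before an oral glucose load (time 0). Glucose followed from 30 min pre-glucose to 90 min post-glucose. Saxagliptin 1 mg/kg was the positive control.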"}, "[23]": {"target": "Sodium-dependent noradrenaline transporter (Homo sapiens) (UniProt P23975)", "sequence (P23975 whole entry)": "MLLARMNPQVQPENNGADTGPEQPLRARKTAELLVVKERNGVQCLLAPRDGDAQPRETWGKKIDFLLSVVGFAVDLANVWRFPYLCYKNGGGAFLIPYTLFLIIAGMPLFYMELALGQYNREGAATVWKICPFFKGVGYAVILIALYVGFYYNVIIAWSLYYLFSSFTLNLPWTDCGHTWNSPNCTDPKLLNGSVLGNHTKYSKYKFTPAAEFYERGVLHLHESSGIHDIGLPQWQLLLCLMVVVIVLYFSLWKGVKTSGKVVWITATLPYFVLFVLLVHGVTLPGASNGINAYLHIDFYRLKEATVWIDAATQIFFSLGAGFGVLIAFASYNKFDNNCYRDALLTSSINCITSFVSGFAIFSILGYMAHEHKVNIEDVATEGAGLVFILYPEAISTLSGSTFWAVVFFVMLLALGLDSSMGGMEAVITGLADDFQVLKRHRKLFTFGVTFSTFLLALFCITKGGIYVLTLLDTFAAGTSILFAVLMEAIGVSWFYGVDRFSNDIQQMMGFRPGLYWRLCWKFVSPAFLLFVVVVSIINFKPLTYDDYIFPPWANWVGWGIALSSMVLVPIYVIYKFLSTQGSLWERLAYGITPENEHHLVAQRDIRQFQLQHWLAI", "assay": "Displacement of [3H]nisoxetine from recombinant human norepinephrine transporter at 10 uM after 120 mins by scintillation counting method relative to control"}, "[24]": {"assay": "Half life in dog at 1 mg/kg, iv by LC-MS/MS analysis", "assay_type": "ADME, organism-based, Canis lupus familiaris", "conditions": "in vivo"}, "Cavia porcellus [25]": {"tested_on": "Cavia porcellus", "assay": "Cardiotoxicity in guinea pig assessed as decrease in mean arterial blood pressure at 22.4 mg/kg", "assay_type": "toxicity, organism-based", "design": "scale not given: the % may be the effect or the level left", "conditions": "in vivo"}, "Mus musculus [26]": {"tested_on": "Mus musculus", "assay": "Antiobesity activity in diet-induced obesity C57Bl6/J mouse model assessed as reduction in body weight at 30 mg/kg qd for 15 days measured on day 15 post 6 hrs fasting relative to control", "assay_type": "functional", "design": "scale not given: the % may be the effect or the level left"}, "[27]": {"assay": "Volume of distribution at steady state in mouse at 1.15 mg/kg, iv by LC-MS/MS analysis", "assay_type": "ADME, organism-based", "conditions": "in vivo, read-out: Vdss"}, "Mus musculus [28]": {"tested_on": "Mus musculus", "assay": "Glucose lowering effect in GPR120 knock out mouse assessed as plasma glucose AUC at 10 mg/kg administered 30 mins prior to glucose challenge measured up to 90 mins post dose by ipGTT (reference value: 7319 mg/dL.min)", "assay_type": "functional, organism-based", "design": "time < 1.5 hr, dose 10 mg/kg", "how_it_was_run": "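Intraperitoneal glucose tolerance test in GPR120 knockout mice at 10 mg/kg. Wild-type mice were run in parallel, and glucose lowering was compared with vehicle-treated animals.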"}, "[29]": {"target": "T1, Free fatty acid receptor 4 (Homo sapiens, UniProt Q5NUL3)", "T1 sequence (Q5NUL3 whole entry)": "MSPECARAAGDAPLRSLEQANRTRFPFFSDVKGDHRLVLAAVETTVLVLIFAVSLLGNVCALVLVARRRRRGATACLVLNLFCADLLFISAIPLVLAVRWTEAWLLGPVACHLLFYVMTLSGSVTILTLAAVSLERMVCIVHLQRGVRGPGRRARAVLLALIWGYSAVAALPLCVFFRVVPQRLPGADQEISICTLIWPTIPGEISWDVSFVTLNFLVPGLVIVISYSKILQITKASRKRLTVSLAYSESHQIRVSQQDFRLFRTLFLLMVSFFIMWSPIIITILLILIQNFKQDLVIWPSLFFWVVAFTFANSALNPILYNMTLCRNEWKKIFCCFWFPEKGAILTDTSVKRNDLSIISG", "assay": "Agonist activity at GPR120 in human HT-29 cells assessed as intracellular calcium flux", "assay_type": "functional, cell-based", "how_it_was_run": "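Calcium-flux EC50 measured in HT-29 cells, a low-expressing line with endogenous GPR120.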"}, "Mus musculus [30]": {"tested_on": "Mus musculus", "assay": "Antiobesity activity in diet-induced obesity C57Bl6/J mouse model assessed as basal insulin level in plasma at 30 mg/kg qd for 15 days measured on day 15 post 6 hrs fasting (reference value: 16959 +/- 4943 pg/ml)", "assay_type": "functional"}, "[31]": {"target": "5-hydroxytryptamine receptor 2B (Homo sapiens) (UniProt P41595)", "sequence (P41595 whole entry)": "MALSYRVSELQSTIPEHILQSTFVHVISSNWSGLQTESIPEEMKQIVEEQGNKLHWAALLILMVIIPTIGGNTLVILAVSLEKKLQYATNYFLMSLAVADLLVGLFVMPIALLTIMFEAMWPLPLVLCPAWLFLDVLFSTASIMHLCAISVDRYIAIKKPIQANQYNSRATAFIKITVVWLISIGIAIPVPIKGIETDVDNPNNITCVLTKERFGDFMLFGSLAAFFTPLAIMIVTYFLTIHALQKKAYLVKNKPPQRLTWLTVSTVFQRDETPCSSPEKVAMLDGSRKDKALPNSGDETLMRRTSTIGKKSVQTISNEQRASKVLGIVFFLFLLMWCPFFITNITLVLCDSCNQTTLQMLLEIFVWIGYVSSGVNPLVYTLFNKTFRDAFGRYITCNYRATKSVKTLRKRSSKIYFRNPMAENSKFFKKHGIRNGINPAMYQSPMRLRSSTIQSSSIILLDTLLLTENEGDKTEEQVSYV", "assay": "Displacement of [125I](+/-)DOI from recombinant human 5-HT2B at 10 uM after 60 mins by scintillation counting method relative to control"}, "[32]": {"assay": "AUClast in dog at 5 mg/kg, po by LC-MS/MS analysis", "assay_type": "ADME, organism-based, Canis lupus familiaris", "design": "dose 5 mg/kg, route oral, time 0 - last", "conditions": "in vivo"}, "Cavia porcellus [33]": {"tested_on": "Cavia porcellus", "assay": "Cardiotoxicity in guinea pig assessed as effect on heart rate at 22.4 mg/kg", "assay_type": "toxicity, organism-based", "conditions": "in vivo"}}, "data": [{"smiles": "O=C(O)CCc1cc(F)c(OCc2c(C(F)(F)F)ccn2-c2ccc(Cl)cc2)c(F)c1", "values": [{"measurement": "INH", "setting": "Cytochrome P450 3A4", "result": "> 10", "unit": "µM"}, {"measurement": "Activity", "setting": "Mus musculus [1]", "result": 17395, "unit": "pg/mL"}, {"measurement": "half-life", "setting": "[2]", "result": 3.45, "unit": "h"}, {"measurement": "Activity", "setting": "Mus musculus [3]", "result": -23.7, "unit": "mg/dL"}, {"measurement": "fraction unbound", "setting": "[4]", "result": 0.0008}, {"measurement": "half-life", "setting": "[5]", "result": 4.14, "unit": "h"}, {"measurement": "Activity", "setting": "Cavia porcellus [6]", "result": "Non-Toxic"}, {"measurement": "Activity", "setting": "Mus musculus [7]", "result": 151, "unit": "mg/dL"}, {"measurement": "Activity", "setting": "Cavia porcellus [8]", "result": "Non-Toxic"}, {"measurement": "Activity", "setting": "Mus musculus [9]", "result": 170, "unit": "mg/dL"}, {"measurement": "INH", "setting": "Cytochrome P450 2D6", "result": "> 10", "unit": "µM"}, {"measurement": "inhibition", "setting": "[10]", "result": 58, "unit": "%"}, {"measurement": "Vd", "setting": "[11]", "result": 0.42, "unit": "L/kg"}, {"measurement": "EC", "setting": "Mus musculus [12]", "result": 32, "unit": "nM"}, {"measurement": "Cmax", "setting": "[13]", "result": 105, "unit": "µg/mL"}, {"measurement": "clearance", "setting": "[14]", "result": 4.9, "unit": "mL/min/kg"}, {"measurement": "Activity", "setting": "Mus musculus [15]", "result": 201, "unit": "mg/dL"}, {"measurement": "fraction unbound", "setting": "[16]", "result": 0.0017}, {"measurement": "Activity", "setting": "Cavia porcellus [17]", "result": "Non-Toxic"}, {"measurement": "Vd", "setting": "[18]", "result": 0.52, "unit": "L/kg"}, {"measurement": "clearance", "setting": "[19]", "result": 2.45, "unit": "mL/min/kg"}, {"measurement": "Activity", "setting": "Cavia porcellus [20]", "result": "Non-Toxic"}, {"measurement": "Activity", "setting": "Mus musculus [21]", "result": 202, "unit": "mg/dL"}, {"measurement": "Activity", "setting": "Mus musculus [22]", "result": -54, "unit": "%"}, {"measurement": "inhibition", "setting": "[23]", "result": 51, "unit": "%"}, {"measurement": "half-life", "setting": "[24]", "result": 4.72, "unit": "h"}, {"measurement": "Activity", "setting": "Cavia porcellus [25]", "result": 10, "unit": "%"}, {"measurement": "Activity", "setting": "Mus musculus [26]", "result": 4.6, "unit": "%"}, {"measurement": "Vd", "setting": "[27]", "result": 1.14, "unit": "L/kg"}, {"measurement": "AUC", "setting": "Mus musculus [28]", "result": 7430, "unit": "mg/dL·min"}, {"measurement": "EC50", "setting": "[29]", "result": 137, "unit": "nM"}, {"measurement": "Activity", "setting": "Mus musculus [30]", "result": 17067, "unit": "pg/mL"}, {"measurement": "inhibition", "setting": "[31]", "result": 62, "unit": "%"}, {"measurement": "AUC(0-t)", "setting": "[32]", "result": 47900, "unit": "ng·h/mL"}, {"measurement": "Activity", "setting": "Cavia porcellus [33]", "result": "Non-Toxic"}]}]}
